According to PMC5928661 (Molecular Medicine Reports, 2018):

Legend:
MRP4 (HepG2.A64 cells) = biological target: T1, MRP4 (HepG2.A64 cells) (Homo sapiens, UniProt O15439); type: in vitro ADME; details: HepG2.A64, drug 4 days, 5 µM MK571 4 h, LCMS
T1 sequence (O15439 1-1325): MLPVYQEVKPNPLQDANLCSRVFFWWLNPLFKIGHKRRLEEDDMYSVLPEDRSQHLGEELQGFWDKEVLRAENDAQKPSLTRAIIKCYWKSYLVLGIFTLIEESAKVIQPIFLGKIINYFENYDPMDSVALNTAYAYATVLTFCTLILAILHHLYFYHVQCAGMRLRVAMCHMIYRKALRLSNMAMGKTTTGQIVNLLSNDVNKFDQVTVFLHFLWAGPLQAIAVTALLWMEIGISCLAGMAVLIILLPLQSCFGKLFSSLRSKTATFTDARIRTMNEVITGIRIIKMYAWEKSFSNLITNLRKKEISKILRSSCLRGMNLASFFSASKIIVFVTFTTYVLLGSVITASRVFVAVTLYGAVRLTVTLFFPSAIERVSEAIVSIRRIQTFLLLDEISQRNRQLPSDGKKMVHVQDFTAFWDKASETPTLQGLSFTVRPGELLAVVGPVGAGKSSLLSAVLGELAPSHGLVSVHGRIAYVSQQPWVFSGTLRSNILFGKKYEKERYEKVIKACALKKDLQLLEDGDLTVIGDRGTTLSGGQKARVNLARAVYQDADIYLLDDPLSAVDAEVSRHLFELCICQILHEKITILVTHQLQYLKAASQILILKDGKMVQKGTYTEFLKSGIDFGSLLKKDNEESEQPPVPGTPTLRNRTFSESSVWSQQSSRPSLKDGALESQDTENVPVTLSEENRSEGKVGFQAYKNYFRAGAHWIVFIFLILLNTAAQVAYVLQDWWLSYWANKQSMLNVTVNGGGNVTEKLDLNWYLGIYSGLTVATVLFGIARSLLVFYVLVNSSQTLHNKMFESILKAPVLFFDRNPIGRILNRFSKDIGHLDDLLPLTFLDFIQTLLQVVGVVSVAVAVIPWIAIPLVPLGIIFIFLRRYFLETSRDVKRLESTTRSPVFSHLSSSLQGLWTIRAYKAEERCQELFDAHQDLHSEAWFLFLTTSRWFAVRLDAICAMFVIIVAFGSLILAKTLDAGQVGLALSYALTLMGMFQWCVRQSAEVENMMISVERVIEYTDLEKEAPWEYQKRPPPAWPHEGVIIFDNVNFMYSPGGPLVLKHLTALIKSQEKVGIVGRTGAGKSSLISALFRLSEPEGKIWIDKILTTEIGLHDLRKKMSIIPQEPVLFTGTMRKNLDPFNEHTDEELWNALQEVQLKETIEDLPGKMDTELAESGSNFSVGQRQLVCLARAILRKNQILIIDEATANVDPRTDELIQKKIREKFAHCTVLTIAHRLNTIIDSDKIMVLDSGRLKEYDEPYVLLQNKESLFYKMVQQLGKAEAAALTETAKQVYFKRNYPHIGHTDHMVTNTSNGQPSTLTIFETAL

[1] = system: wild-type HBV (HepG2.4D14 cells); test: Cell-based antiviral assay, supernatant HBV DNA by qPCR; details: Hepatitis B virus, 96 h, read-out: EC50 against HBV
HepG2.A64 cells = test: Cell proliferation; type: cell-based, human; details: HepG2.A64, CCK-8, 96 h
Outline: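 HepG2-derived cells carrying ETV-resistant HBV, kept in DMEM with 10% FBS, penicillin-streptomycin and 300 µg/ml geneticin at 37°C, 5% CO2. Seeded at 3×10^3 cells/well; after 24 h, drug dilution series in conditioned medium were added and renewed every other day for 4 days. CCK-8 was added, then 1~4 h incubation and absorbance at 450 nm. Five replicates, three independent experiments; IC50 calculated.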

[2] = system: ETV-resistant HBV (HepG2.A64 cells); test: Cell-based antiviral assay, supernatant HBV DNA by qPCR; set-up: species or system hepatitis B virus; details: for EC50: Hepatitis B virus, HepG2.A64, 96 h, read-out: EC50 against HBV
MRP4 (HepG2.4D14 cells) = biological target: T2, MRP4 (HepG2.4D14 cells) (Homo sapiens, UniProt O15439); type: in vitro ADME; details: HepG2.4D14, drug 4 days, 5 µM MK571 48 h, LCMS
T2 sequence (O15439 1-1325): T1 sequence (O15439 1-1325)

Row | Compound | Extracellular concentration in presence of MK571 vs control (absence of MK571) (MRP4 (HepG2.A64 cells)) | EC50 [1] | Doses at which apparent cytotoxicity was observed (HepG2.A64 cells) | EC50 [2] | Extracellular concentration in presence of MK571 vs control (absence of MK571) (MRP4 (HepG2.4D14 cells)) | Intracellular accumulation in presence of MK571 vs control (absence of MK571) (MRP4 (HepG2.A64 cells)) | Fold resistance (mutant EC50 to wild-type EC50) ([2]; HepG2.A64 vs HepG2.4D14) | Intracellular accumulation in presence of MK571 vs control (absence of MK571) (MRP4 (HepG2.4D14 cells))
1 | C=C1[C@H](CO)[C@@H](O)C[C@@H]1n1cnc2c(=O)[nH]c(N)nc21 [ETV, entecavir] | slightly reduced | 0.13 ± 0.02 µM | above 10 µM | 6.28 ± 0.07 µM | slightly reduced | – | – | –
2 | CN(C)C(=O)CCSC(SCCC(=O)O)c1cccc(/C=C/c2ccc3ccc(Cl)cc3n2)c1 (stereo not shown) [MK571, 3-([(3-(2-[7-chloro-2-quinolinyl]ethyl)phenyl]-[(3-dimethylamino-3-oxoporphyl)-thio)-methyl]-thio) propanoic acid] | – | – | above 10 µM | – | – | – | – | –
3 | Nc1ccn([C@@H]2CS[C@H](CO)O2)c(=O)n1 [LAM, lamivudine] | slightly reduced | 4.14 ± 0.03 µM | above 10 µM | 5.94 ± 0.2 µM | slightly reduced | – | – | –
4 | C[C@H](Cn1cnc2c(N)ncnc21)OCP(=O)(O)O [TFV, tenofovir] | slightly reduced | 3.24 ± 0.01 µM | above 10 µM | 11.43 ± 0.09 µM | slightly reduced | markedly increased | 3.5 fold | markedly increased
